The record followed here is paper PMC3781598 (Pharmaceutical research, 2013).

≈ marks a conversion by molar mass, not a printed value. A value given as a limit tells only on which side of the number the result lay.

A word on the half-life: it is how long it takes for the measured level to halve. What is called solubility is the concentration that dissolves in the medium under given conditions. Broadly, the microsomal CLint is the rate of metabolic loss divided by the concentration. High values mean rapid turnover, low ones slow turnover.

One series deals with T1, CYP1A2 (Homo sapiens, UniProt P05177).
T1 sequence (P05177 2-516 limits assumed): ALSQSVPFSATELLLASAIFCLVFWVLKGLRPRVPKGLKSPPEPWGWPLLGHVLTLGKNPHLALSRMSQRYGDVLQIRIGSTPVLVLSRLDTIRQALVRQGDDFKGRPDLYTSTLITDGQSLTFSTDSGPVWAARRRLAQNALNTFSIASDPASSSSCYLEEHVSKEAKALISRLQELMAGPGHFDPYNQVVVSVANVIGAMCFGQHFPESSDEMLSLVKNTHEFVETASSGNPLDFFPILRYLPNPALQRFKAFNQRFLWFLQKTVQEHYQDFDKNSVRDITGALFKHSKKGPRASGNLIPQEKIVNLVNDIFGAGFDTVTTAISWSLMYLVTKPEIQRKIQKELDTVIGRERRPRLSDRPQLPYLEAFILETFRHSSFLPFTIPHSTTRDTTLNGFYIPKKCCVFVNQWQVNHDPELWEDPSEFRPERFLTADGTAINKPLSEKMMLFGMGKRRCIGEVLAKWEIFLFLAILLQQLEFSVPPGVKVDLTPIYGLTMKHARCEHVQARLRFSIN
In words: Metabolic stability phenotyping with recombinantly expressed CYPs. The series is classed as in vitro ADME. As to conditions: for half-life at 1 μM: human, recombinant CYP1A2, pH 7.4. In short, it runs like this:
(§1)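 Each recombinant human CYP at 100 pmol/ml with 1 μM test compound in potassium phosphate pH 7.4, 3.33 mM MgCl2. Prewarmed 10 min at 37 °C, then started with NADPH regenerating system; no-NADPH buffer controls. Aliquots at 0–45 min quenched in methanol with buspirone internal standard. MS peak-area ratios gave ln(ratio)-vs-time slope, converted to T1/2. Duplicates.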

A short description of series [1]: Aqueous solubility, shake-flask incubation method. The series is classed as physicochemical. As to conditions: phosphate-buffered saline, pH 7.4, aqueous buffer, thermodynamic from solid. The essentials:
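Shake-flask equilibration of test compound in phosphate-buffered saline, pH 7.4, for 24 h at room temperature.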

In a further series the target is T2, CYP2B6 (Homo sapiens, UniProt P20813).
T2 sequence (P20813 1-491): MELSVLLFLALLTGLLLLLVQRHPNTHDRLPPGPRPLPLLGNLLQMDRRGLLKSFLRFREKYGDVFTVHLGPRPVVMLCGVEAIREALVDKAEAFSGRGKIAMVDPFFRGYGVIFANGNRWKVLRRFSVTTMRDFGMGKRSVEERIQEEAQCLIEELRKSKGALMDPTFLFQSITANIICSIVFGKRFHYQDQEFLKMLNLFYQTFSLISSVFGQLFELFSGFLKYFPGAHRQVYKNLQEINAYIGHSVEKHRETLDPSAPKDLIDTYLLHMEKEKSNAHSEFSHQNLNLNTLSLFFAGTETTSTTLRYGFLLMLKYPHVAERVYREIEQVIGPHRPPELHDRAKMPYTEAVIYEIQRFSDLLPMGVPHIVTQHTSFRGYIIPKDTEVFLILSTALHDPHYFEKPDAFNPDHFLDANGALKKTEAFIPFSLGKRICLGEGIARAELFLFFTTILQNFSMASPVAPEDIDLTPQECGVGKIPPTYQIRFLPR
In words: Metabolic stability phenotyping with recombinantly expressed CYPs. As to conditions: recombinant CYP2B6, pH 7.4. The class given is in vitro ADME. The essentials:
as §1

A short description of series [2]: Metabolic stability in lung microsomes. The class given is in vitro ADME, male Sprague-Dawley rat. As to conditions: for half-life at 1 μM / microsomal CLint at 1 μM: male, Sprague-Dawley, rat, lung microsomes, pH 7.4; for Percent Loss of Substrate: rat lung microsomes, 1 μM, 20-minute incubation. The essentials:
(§2)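 Pooled liver or lung microsomes (male B6C2F1 mouse, male Sprague-Dawley rat, human) at 1.0 mg protein/ml in 50 mM potassium phosphate pH 7.4, 3 mM MgCl2, 1 mM EDTA. […] Stopped at 0, 5, 10, 20 min with acetonitrile containing antipyrene, then LC/MS/MS. Single-exponential kel gave T1/2. CLint = kel × incubation volume/mg protein.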

A short description of series [3]: Metabolic stability in liver microsomes. The class given is in vitro ADME, male B6C2F1 mouse. As to conditions: for half-life at 1 μM / microsomal CLint at 1 μM: male, B6C2F1, mouse, liver microsomes, pH 7.4; for Percent Loss of Substrate: mouse liver microsomes, 1 μM, 20-minute incubation. In short, it runs like this:
as §2
(Microsomes from liver hold many membrane-bound enzymes, among them those of drug oxidation.)

Another series addresses T3, CYP2C8 (Homo sapiens, UniProt P10632).
T3 sequence (P10632 1-490): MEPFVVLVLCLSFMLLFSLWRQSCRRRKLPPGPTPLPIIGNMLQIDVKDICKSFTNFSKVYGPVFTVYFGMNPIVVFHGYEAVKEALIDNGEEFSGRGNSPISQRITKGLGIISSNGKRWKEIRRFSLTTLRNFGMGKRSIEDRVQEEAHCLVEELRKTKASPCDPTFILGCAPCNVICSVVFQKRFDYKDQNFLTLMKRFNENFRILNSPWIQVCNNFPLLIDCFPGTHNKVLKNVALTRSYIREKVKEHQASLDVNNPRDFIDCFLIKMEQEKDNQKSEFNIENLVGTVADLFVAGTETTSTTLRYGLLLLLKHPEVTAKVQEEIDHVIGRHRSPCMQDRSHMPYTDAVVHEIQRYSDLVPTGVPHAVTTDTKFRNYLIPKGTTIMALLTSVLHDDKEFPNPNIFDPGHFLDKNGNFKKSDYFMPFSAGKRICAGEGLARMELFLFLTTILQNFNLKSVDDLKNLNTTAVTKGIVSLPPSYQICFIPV
In words: Metabolic stability phenotyping with recombinantly expressed CYPs. As to conditions: recombinant CYP2C8, pH 7.4. The class given is in vitro ADME. The essentials: as §1

In a further series the target is CYP2C9 (Homo sapiens, UniProt P11712). Described as above. The class given is in vitro ADME. As to conditions: recombinant CYP2C9, pH 7.4. In short, it runs like this: as §1
Sequence of CYP2C9 (P11712 whole entry): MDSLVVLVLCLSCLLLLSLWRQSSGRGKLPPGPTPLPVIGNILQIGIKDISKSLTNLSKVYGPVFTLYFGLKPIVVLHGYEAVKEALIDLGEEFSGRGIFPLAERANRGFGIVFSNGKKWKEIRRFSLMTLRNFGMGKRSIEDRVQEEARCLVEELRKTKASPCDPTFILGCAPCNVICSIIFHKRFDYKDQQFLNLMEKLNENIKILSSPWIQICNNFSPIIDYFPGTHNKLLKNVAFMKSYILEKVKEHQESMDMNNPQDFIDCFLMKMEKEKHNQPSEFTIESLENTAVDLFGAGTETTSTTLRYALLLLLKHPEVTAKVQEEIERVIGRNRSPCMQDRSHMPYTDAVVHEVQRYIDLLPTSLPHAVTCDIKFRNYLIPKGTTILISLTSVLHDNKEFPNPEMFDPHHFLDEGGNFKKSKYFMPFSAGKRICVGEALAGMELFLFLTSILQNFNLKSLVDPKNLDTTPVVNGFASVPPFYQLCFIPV
Series [4] in a line: Metabolic stability in knockout mouse liver microsomes. The class given is in vitro ADME. The essentials:
(§3)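 Microsomes from B6 Cyp2a(4/5)bgs-null (CYP2A/CYP2B knockout) or side-by-side wild-type mouse lung and liver, at 0.1 mg protein/ml. Buffer was 50 mM potassium phosphate pH 7.4, 3 mM MgCl2, 1 mM EDTA. […] Parent loss by LC/MS/MS. Single-exponential kel converted to T1/2; CLint = kel × volume/mg protein.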

Series [5] is described as follows: Metabolic stability in knockout mouse lung microsomes. The class given is in vitro ADME. In short, it runs like this:
as §3

The nature of series [6]: Metabolic stability in wild type mouse lung microsomes. The series is classed as in vitro ADME. As to conditions: pH 7.4. The essentials:
as §3

Series [7] is described as follows: Metabolic stability in wild type mouse liver microsomes. The class given is in vitro ADME. As to conditions: pH 7.4. In short, it runs like this: as §3
Setting [8] is: B6 Cyp2a(4/5)bgs-Null, mouse, liver microsomes from knockout mice, pH 7.4.
Setting [9] is: B6 Cyp2a(4/5)bgs-Null, mouse, lung microsomes from knockout mice, pH 7.4.

Consider `Clc1ccccc1CN1CCOCC1` [Compound 3, 4-(2-chlorobenzyl)morpholine], for which the half-life at 1 μM on CYP1A2 was 38.6 h; on CYP2B6 it was below 5 min; in series [2], 2.4 min; in [3] it was 60 s; on CYP2C8, 1.03 h; at CYP2C9 it was 7.93 h. Besides, the “Average T1/2 CYP1A2” value at CYP1A2 (recombinant enzyme 100 pmol/ml, 1 μM compound) is “essentially no loss”. The amount in solution in series [1] (solubility at 24 h) came to 180 µM (≈ 38.1 µg/mL). Moreover, the microsomal CLint at 1 μM stood at 283 µL/min/mg in [2] and 687 µL/min/mg in series [3]. Further, the results for the “Percent Loss of Substrate” value in series [2] and in [3] were 99.8% and 100/100%, respectively.
For the molecule `Fc1cccc(Cl)c1CN1CCOCC1` [Compound 7, 4-(2-chloro-6-fluorobenzyl)morpholine], the “increase in metabolic stability, transgenic vs wild type liver microsomes” value in series [4] (0.1 mg/ml protein) is 1.7 fold. Besides, the half-life at 1 μM is 2.12 h in series [4] (setting [8]); 20.2 h at CYP1A2; below 5 min at CYP2B6; 1.5 min in [2]; 11.2 h in series [5] (setting [9]); 2.07 h in series [6]. For the same molecule, the half-life at 1 μM in series [3] amounted to 48 s; in series [7], 1.22 h; at CYP2C8 it was 0.85 h; on CYP2C9 it was 3.83 h. The microsomal CLint at 1 μM in series [4] (setting [8]) was found to be 54.8 µL/min/mg; in series [2], 478 µL/min/mg; in [5] (setting [9]) it was 10.4 µL/min/mg; in series [6], 55.7 µL/min/mg; in [3] it was 916 µL/min/mg; in series [7] it was 95.3 µL/min/mg. The solubility at 24 h in series [1] was determined as 184 µM (≈ 42.3 µg/mL). Also, the “Percent Loss of Substrate” value was 100% in series [2] and 100/100% in [3]. Also, in series [5] (0.1 mg/ml protein), the “increase in metabolic stability, transgenic vs wild type lung microsomes” value is recorded as 5 fold.
